pIC50: −log10 of the molar value.
How the values were obtained:
[1] = system: Leishmania donovani; experiment: Antiamastigote activity against amastigote stage of Leishmania donovani MHOM/IN/80/Dd8 expressing luciferase firefly reporter gene infected in mouse J774A1 cells after 72 hrs by luminescence assay; type: functional, organism-based; settings: MHOM/IN/80/Dd8, J774.A1, 72 h
Outline: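 J-774A.1 macrophages were seeded at 4 x 10^4/mL in RPMI-1640 with 10% heat-inactivated FCS at 37 °C, 5% CO2. After 24 h they were infected with stationary-phase luciferase-expressing promastigotes at 4 x 10^5/mL. Uninternalized parasites were washed off after 24 h. Compounds were tested at 7 dilutions from 40 µM for 72 h. Luminescence was read with Steady Glo. IC50 came from four-parameter Hill fitting, averaged over at least duplicates.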

[2] = system: Leishmania donovani; experiment: Antipromastigote activity against Leishmania donovani MHOM/IN/80/Dd8 expressing luciferase firefly reporter gene at 25 uM after 96 hrs by luminescence assay; settings: MHOM/IN/80/Dd8, 96 h
[3] = Cytotoxicity against African green monkey Vero cells assessed as cell viability after 72 hrs by MTT assay; type: cell-based; settings: chlorocebus sabaeus
Outline: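 Vero cells at 1 x 10^5/mL were exposed to 7 concentrations from 400 µM at 37 °C in CO2 for 72 h. MTT (5 mg/mL in PBS) was then added for 2 h at 37°C. Formazan was dissolved in DMSO and absorbance read at 540 nm. CC50 was estimated and averaged over at least duplicates.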

[4] = (§1) Selectivity index, ratio of CC50 for African green monkey Vero cells to IC50 for promastigote stage of Leishmania donovani MHOM/IN/80/Dd8; type: functional; settings: in the assay text read “amastigote stage” for “promastigote stage”
Outline: (§2)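 SI was calculated as Vero CC50 (MTT, 72 h) divided by IC50 against intracellular amastigotes in J-774A.1 cells (luciferase luminescence, 72 h).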

[5] = system: Leishmania donovani; experiment: Antileishmanial activity against Leishmania donovani MHOM/IN/80/Dd8 infected in golden hamster assessed as inhibition of amastigotes multiplication at 50 mg/kg, ip for 10 days treatment started 15 days after infection measured on day 7; type: functional; settings: MHOM/IN/80/Dd8, ip, route intraperitoneal
Outline: (§3)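 Golden hamsters of both sexes were infected intracardially with 1 x 10^7 amastigotes. A pre-treatment splenic biopsy was taken after 15 days, and only animals with +1 grade infection (5-10 amastigotes/100 spleen cell nuclei) were used, five per compound. Dosing began 2 days after that biopsy and ran on consecutive days. Splenic biopsy on day 7 after the last dose was Giemsa-stained. PI = 100-[(ANAT x 100)/(INAT x TIUC)].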

[6] = system: Leishmania donovani; experiment: Antileishmanial activity against Leishmania donovani MHOM/IN/80/Dd8 infected in golden hamster assessed as inhibition of amastigotes multiplication at 100 mg/kg, ip for 5 days treatment started 15 days after infection measured on day 7; type: functional; settings: MHOM/IN/80/Dd8, ip, route intraperitoneal; outline: as §3
[7] = system: Leishmania donovani; experiment: Antileishmanial activity against Leishmania donovani MHOM/IN/80/Dd8 infected in golden hamster assessed as inhibition of amastigotes multiplication at 50 mg/kg, ip for 5 days treatment started 15 days after infection measured on day 7; type: functional; settings: MHOM/IN/80/Dd8, ip, route intraperitoneal; outline: as §3
[8] = system: Leishmania donovani; experiment: Antileishmanial activity against Leishmania donovani MHOM/IN/80/Dd8 infected in golden hamster assessed as inhibition of amastigotes multiplication at 30 mg/kg, po for 5 days treatment started 15 days after infection measured on day 7; type: functional; outline: as §3
[9] = system: Leishmania donovani; experiment: Antileishmanial activity against Leishmania donovani MHOM/IN/80/Dd8 infected in golden hamster assessed as inhibition of amastigotes multiplication at 40 mg/kg, ip for 5 days treatment started 15 days after infection measured on day 7; type: functional, organism-based; set-up: dose 40 mg/kg; outline: as §3
[10] = system: Vero; experiment: as §1; type: functional; settings: in the assay text read “amastigote stage” for “promastigote stage”; outline: as §2

Compound	pIC50 [1]	inhibition at 25 µM [2] [%]	CC50 at 72 h [3] [µM]	Ratio CC50/IC50 [4]	further results
CC1(C)C=Cc2c(ccc(C(=O)/C=C/c3ccc(OCCN4CCCCC4)cc3)c2O)O1	4.75	100	> 400	>22.6	–
CCOc1ccc(/C=C/C(=O)c2ccc(OCCN3CCCCC3)cc2)cc1	< 4.70	99.9	–	–	–
CC1(C)C=Cc2c(ccc(C(=O)/C=C/c3cc(C=O)ccc3O)c2O)O1	< 4.70	94.5	–	–	–
O=C(/C=C/c1ccc(OCCN2CCCCC2)cc1)c1ccc(OCCN2CCCCC2)cc1	< 4.70	99.9	–	–	–
CC1(C)C=Cc2c(ccc(C(=O)/C=C/c3ccc(Br)cc3)c2O)O1	< 4.70	100	–	–	–
CC(C)=CCC/C(C)=C/COc1ccc(C(=O)/C=C/c2ccc(OCCN3CCCC3)cc2)cc1	–	100	–	–	–
CC1(C)C=Cc2c(ccc(C(=O)/C=C/c3ccc4ccoc4c3)c2O)O1	< 4.70	91.2	–	–	–
CN(C)c1ccc(/C=C/C(=O)c2ccc3c(c2O)C=CC(C)(C)O3)cc1	4.70	97.1	> 400	>20.2	–
CC1(C)C=Cc2c(ccc(C(=O)/C=C/c3cccnc3)c2O)O1	4.65	100	8.6	0.4	–
CC1(C)C=Cc2c(ccc(C(=O)/C=C/c3ccc(Cl)cc3)c2O)O1	4.75	99.9	92.2	5.1	–
CC1(C)C=Cc2c(ccc(C(=O)/C=C/c3cnc4ccccc4c3)c2O)O1	–	62.2	–	–	–
CC(C)=CCC/C(C)=C/CC/C(C)=C/COc1ccc(C(=O)/C=C/c2ccc(N(C)C)cc2)cc1	< 4.70	76.1	–	–	–
CC1(C)C=Cc2c(ccc(C(=O)/C=C/c3ccc(OCCN4CCCC4)cc3)c2O)O1	< 4.70	100	–	–	–
CC1(C)C=Cc2c(ccc(C(=O)/C=C/c3ccc(O)cc3)c2O)O1	< 4.70	70.2	–	–	–
CCCCCCCCCCCCCCCCOP(=O)([O-])OCC[N+](C)(C)C [MILTEFOSINE]	–	100	–	6.2	inhibition in vivo at 30 mg/kg [8]: 98.5%
sodium stibogluconate	–	–	–	–	inhibition [9]: 89.5%; Ratio CC50/IC50 [10]: > 8

Further compounds by rising pIC50 [1], results first:

pIC50 [1]	Compound	inhibition at 25 µM [2] [%]	CC50 at 72 h [3] [µM]	Ratio CC50/IC50 [4]	further results
4.77	CC1(C)C=Cc2c(ccc(C(=O)/C=C/c3ccc(F)c(F)c3)c2O)O1	99.9	146	8.6	–
4.78	CC1(C)C=Cc2c(ccc(C(=O)/C=C/c3ccc(F)cc3)c2O)O1	99	158	9.5	–
4.83	CCN(CC)CCOc1ccc(/C=C/C(=O)c2ccc3c(c2O)C=CC(C)(C)O3)cc1	100	341	22.9	–
4.86	CC1(C)C=Cc2c(ccc(C(=O)/C=C/c3ccc(Cl)c(Cl)c3)c2O)O1	99.9	142	10.2	–
4.92	CCOc1cc(/C=C/C(=O)c2ccc3c(c2O)C=CC(C)(C)O3)ccc1F	99.9	185	15.3	–
4.92	CC1(C)C=Cc2c(ccc(C(=O)/C=C/c3cc4ccccc4nc3Cl)c2O)O1	100	257	21.2	–
4.92	COc1ccc(/C=C/C(=O)c2ccc3c(c2O)C=CC(C)(C)O3)cc1OC	98.2	267	22.4	–
5.01	CC1(C)C=Cc2c(ccc(C(=O)/C=C/c3ccc(Cl)cc3Cl)c2O)O1	99.9	131	13.5	–
5.03	CN(C)c1ccc(/C=C/C(=O)c2ccc(OCCN3CCCCC3)cc2)cc1	99.9	251	27	–
5.03	CC(C)=CCC/C(C)=C/COc1ccc(C(=O)/C=C/c2ccc(O)cc2)cc1	95.2	12.9	1.4	–
5.09	CC1(C)C=Cc2c(ccc(C(=O)/C=C/c3ccc(C#N)cc3)c2O)O1	99.6	80.2	9.8	–
5.21	CC(=O)Nc1ccc(/C=C/C(=O)c2ccc3c(c2O)C=CC(C)(C)O3)cc1	98.7	278	45.6	–
5.28	Cc1ccc2nc(Cl)c(/C=C/C(=O)c3ccc4c(c3O)C=CC(C)(C)O4)cc2c1	99.8	399	75.3	–
5.28	CC1(C)C=Cc2c(ccc(C(=O)/C=C/c3ccc([N+](=O)[O-])cc3)c2O)O1	97.4	106	20.4	–
5.29	CCOc1ccc(/C=C/C(=O)c2ccc3c(c2O)C=CC(C)(C)O3)cc1	88.9	215	42.1	–
5.39	CC(C)=CCOc1ccc(C(=O)/C=C/c2ccc(N(C)C)cc2)cc1	84.2	> 400	>97.6	–
5.51	COc1ccc(/C=C/C(=O)c2ccc(OC/C=C(\C)CCC=C(C)C)cc2)cc1	93	146	47.2	inhibition in vivo at 50 mg/kg [5]: 83.3%; inhibition in vivo at 100 mg/kg [6]: 75.9%
5.55	CC1(C)C=Cc2c(ccc(C(=O)/C=C/c3ccc(OCCN4CCCCC4)cc3)c2OCCN2CCCCC2)O1	100	86.5	30.9	–
5.60	CC1(C)C=Cc2c(ccc(C(=O)/C=C/c3ccc(OCCN4CCCC4)cc3)c2OCCN2CCCC2)O1	99.9	258	103.2	–
5.70	CC1(C)C=Cc2c(ccc(C(=O)/C=C/c3ccccn3)c2O)O1	99.9	20.5	10.2	–
5.70	CCN(CC)CCOc1ccc(/C=C/C(=O)c2ccc3c(c2OCCN(CC)CC)C=CC(C)(C)O3)cc1	100	325	162.5	inhibition in vivo at 50 mg/kg [7]: 48.5%

From ChEMBL document CHEMBL3259782, “Synthesis and biological evaluation of chalcones as potential antileishmanial agents” (Eur J Med Chem, 2014)
